Experimental data as given in ChEMBL document CHEMBL1177741, “Cardiac glycosides from Antiaris toxicaria with potent cardiotonic activity” (J Nat Prod, 2010).

What was measured:
[1] = Cardiotonic activity in guinea pig left atrial muscles assessed as minimum positive inotropic effective concentration causing myocardial contraction; format: functional, Cavia porcellus, Muscle tissue
In short: (§1)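 Guinea pig left atrial or right ventricular strips were perfused with Tyrode's solution, held at 1 g tension and paced at 2 Hz (2 ms, twice threshold). After about 60 min stabilisation, drug was added cumulatively. PIECmin was recorded as the lowest concentration that increased myocardial contraction.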

[2] = Cardiotonic activity in guinea pig right ventricular muscles assessed as minimum positive inotropic effective concentration causing myocardial contraction; format: functional, Cavia porcellus, Muscle tissue; in short: as §1
[3] = Cardiotonic activity in guinea pig left atrial muscles assessed as maximum positive inotropic effective concentration causing myocardial contraction relative to basal level; format: functional, Cavia porcellus, Muscle tissue
In short: (§2)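 Isolated left atrial or right ventricular strips from adult guinea pigs (300–500 g; pentobarbital 25 mg/kg i.p.; heart retrogradely perfused with Tyrode's, pH not stated). Tissue held at 1 g tension, paced at 2 Hz (2 ms pulses, twice threshold), stabilised about 60 min, then given cumulative drug additions. Maximal inotropic effect taken at the concentration just before arrhythmia onset.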

[4] = Cardiotonic activity in guinea pig right ventricular muscles assessed as maximum positive inotropic effective concentration causing myocardial contraction relative to basal level; format: functional, Cavia porcellus, Muscle tissue; in short: as §2
[5] = Safety index, ratio of arrhythmogenic concentration to minimum positive inotropic effective concentration causing myocardial contraction in guinea pig left atrial muscles; format: toxicity, tissue-based, Cavia porcellus, Muscle tissue; settings: for selectivity ratio: isolated left atrial muscles
In short: (§3)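 Paced guinea pig left atrial or right ventricular strips (1 g tension, 2 Hz) received cumulative drug addition. The lowest concentration raising contraction (PIECmin) and the concentration inducing arrhythmia were both recorded. Safety index was calculated as the ratio of the arrhythmogenic concentration to PIECmin.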

[6] = Safety index, ratio of arrhythmogenic concentration to minimum positive inotropic effective concentration causing myocardial contraction in guinea pig right ventricular muscles; format: toxicity, tissue-based, Cavia porcellus, Muscle tissue; settings: for selectivity ratio: isolated right ventricular muscles; in short: as §3

Row | SMILES | Activity [1] | Activity [2] | Activity [3] | Activity [4] | selectivity ratio [5] | selectivity ratio [6] | Ratio [5] | Ratio [6]
1 | C[C@H]1O[C@H](O[C@H]2CC[C@]3(C=O)[C@H]4C[C@@H](O)[C@]5(C)[C@@H](C6=CC(=O)OC6)CC[C@]5(O)[C@@H]4CC[C@]3(O)C2)[C@H](O)[C@H](O)[C@H]1O | 0.5 µM | 2 µM | 220% | 200% | 10 | 15 |  | 
2 | C[C@@H]1O[C@H](O[C@H]2CC[C@]3(C=O)[C@H]4C[C@@H](O)[C@]5(C)[C@@H](C6=CC(=O)OC6)CC[C@]5(O)[C@@H]4CC[C@]3(O)C2)[C@H](O)[C@H](O)[C@H]1O | 1 µM | 2 µM | 243% | 250% | 10 | 15 |  | 
3 | CO[C@H]1[C@@H](O[C@H]2CC[C@]3(C=O)[C@H]4CC[C@]5(C)[C@@H](C6=CC(=O)OC6)CC[C@]5(O)[C@@H]4CC[C@]3(O)C2)O[C@H](C)[C@@H](O)[C@H]1O (stereo in doubt; 18) [STROPHATHOJAVOSIDE] | 0.25 µM | 1 µM | 567% | 200% |  | 5 | 10 | 
4 | CO[C@H]1[C@@H](O[C@H]2CC[C@]3(C=O)[C@H]4CC[C@]5(C)[C@@H](C6=CC(=O)OC6)CC[C@]5(O)[C@@H]4CC[C@]3(O)C2)O[C@H](C)[C@@H](O)[C@H]1O (stereo in doubt; 20) [STROPHATHOJAVOSIDE] | 0.5 µM | 0.5 µM | 225% | 350% |  |  | 2.5 | 4
5 | C[C@H]1O[C@H](O[C@H]2CC[C@]3(C=O)[C@H]4C[C@@H](O)[C@]5(C)[C@@H](C6=CC(=O)OC6)CC[C@]5(O)[C@@H]4CC[C@]3(O)C2)[C@H](O)[C@H](O)[C@@H]1O [ANTIALLOSIDE] | 0.25 µM |  | 350% |  | 80 |  |  | 
6 | C[C@]12[C@H](O)C[C@H]3[C@@H](CC[C@]4(O)CCCC[C@]34C=O)[C@@]1(O)CC[C@@H]2C1=CC(=O)OC1 [ANTIARIGENIN] | 0.05 µM |  | 121% |  | 20 |  |  | 
7 | C[C@H]1O[C@@H](O[C@H]2CC[C@]3(C)[C@H]4CC[C@]5(C)[C@@H](C6=CC(=O)OC6)CC[C@]5(O)[C@@H]4CC[C@]3(O)C2)[C@H](O)[C@H](O)[C@H]1O [ANTIAROSIDE A] | 0.1 µM | 0.083 µM | 158% | 150% | 4.3 | 2 |  | 
8 | C[C@@H]1O[C@@H](O[C@H]2CC[C@@]3(CO)[C@H](CC[C@@H]4[C@@H]3CC[C@]3(C)[C@@H](C5=CC(=O)OC5)CC[C@]43O)C2)[C@H](O)[C@H](O)[C@H]1O[C@@H]1O[C@H](CO)[C@@H](O)[C@H](O)[C@H]1O [ANTIAROSIDE B] | 0.38 µM | 0.075 µM | 373% | 382% | 5 | 100 |  | 
9 | C[C@@H]1O[C@H](O[C@@H]2CC[C@]3(C=O)[C@H]4CC[C@]5(C)[C@@H](C6=CC(=O)OC6)CC[C@]5(O)[C@@H]4CC[C@]3(O)C2)[C@H](O)[C@H](O)[C@H]1O [ANTIAROSIDE C] | 2.75 µM | 4 µM | 208% | 229% | 15 | 9.7 |  | 
10 | C[C@@H]1O[C@H](O[C@H]2CC[C@@]3(C(=O)O)[C@H](CC[C@@H]4[C@@H]3CC[C@]3(C)[C@@H](C5=CC(=O)OC5)CC[C@]43O)C2)[C@H](O)[C@H](O)[C@H]1O [ANTIAROSIDE E] | 0.42 µM | 1.33 µM | 264% | 230% | 10 | 7.7 |  | 
11 | C[C@@H]1O[C@H](O[C@H]2CC[C@@]3(C(=O)O[C@@H]4O[C@H](CO)[C@@H](O)[C@H](O)[C@H]4O)[C@H](CC[C@@H]4[C@@H]3CC[C@]3(C)[C@@H](C5=CC(=O)OC5)CC[C@]43O)C2)[C@H](O)[C@H](O)[C@H]1O [ANTIAROSIDE F] | 1.42 µM | 3.17 µM | 140% | 618% | 6 | 5.8 |  | 
12 | C[C@@H]1O[C@H](O[C@H]2CC[C@]3(C(=O)O)[C@H]4C[C@@H](O)[C@]5(C)[C@@H](C6=CC(=O)OC6)CC[C@]5(O)[C@@H]4CC[C@]3(O)C2)[C@H](O)[C@H](O)[C@H]1O [ANTIAROSIDE G] | 3.75 µM | 3.67 µM | 419% | 221% | 13 | 20.7 |  | 
13 | C[C@H]1O[C@H](O[C@H]2CC[C@]3(C(=O)O)[C@H]4C[C@@H](O)[C@]5(C)[C@@H](C6=CC(=O)OC6)CC[C@]5(O)[C@@H]4CC[C@]3(O)C2)[C@H](O)[C@H](O)[C@H]1O [ANTIAROSIDE H] | 7.5 µM | 8.33 µM | 144% | 260% | 7.5 | 9.7 |  | 
14 | C[C@@H]1O[C@H](O[C@H]2CC[C@@H]3[C@H]4CC[C@]5(C)[C@@H](C6=CC(=O)OC6)CC[C@]5(O)[C@@H]4CC[C@]3(O)C2)[C@H](O)[C@H](O)[C@H]1O [ANTIAROSIDE I] | 0.83 µM | 0.67 µM | 562% | 1246% | 6.7 | 10.7 |  | 
15 | C[C@]12CC[C@H](O)C[C@@]1(O)CC[C@@H]1[C@@H]2CC[C@]2(C)[C@@H]([C@]3(O)COC(=O)C3)CC[C@]12O [ANTIAROTOXININ A] | 0.1 µM |  | 367% |  | 1000 |  |  | 
16 | C[C@@H]1O[C@@H](O[C@H]2CC[C@]3(C=O)[C@H]4CC[C@]5(C)[C@@H](C6=CC(=O)OC6)CC[C@]5(O)[C@@H]4CC[C@]3(O)C2)[C@H](O)[C@H](O)[C@H]1O [CONVALLATOXIN] | 0.1 µM | 0.125 µM | 467% | 300% | 10 | 8 |  | 
17 | C[C@@H]1O[C@H](O[C@H]2CC[C@]3(CO)[C@H]4CC[C@]5(C)[C@@H](C6=CC(=O)OC6)CC[C@]5(O)[C@@H]4CC[C@]3(O)C2)[C@H](O)[C@H](O)[C@H]1O [CONVALLATOXOL] | 0.1 µM | 0.25 µM | 138% | 625% | 5 | 20 |  | 
18 | C[C@@H]1O[C@@H](O[C@H]2CC[C@]3(C=O)[C@H]4CC[C@]5(C)[C@@H](C6=CC(=O)OC6)CC[C@]5(O)[C@@H]4CC[C@]3(O)C2)[C@H](O)[C@H](O)[C@H]1O[C@@H]1O[C@H](CO)[C@@H](O)[C@H](O)[C@H]1O [CONVALLOSIDE] | 0.25 µM | 1 µM | 443% | 292% | 20 | 9 |  | 
19 | C[C@H]1O[C@@H](O[C@H]2CC[C@]3(C=O)[C@H]4CC[C@]5(C)[C@@H](C6=CC(=O)OC6)CC[C@]5(O)[C@@H]4CC[C@]3(O)C2)[C@H](O)[C@H](O)[C@H]1O [DESGLUCOCHEIROTOXIN] | 0.05 µM | 0.5 µM | 300% | 300% | 50 | 10 |  | 
20 | C[C@H]1O[C@H](O[C@H]2CC[C@]3(C=O)[C@H]4CC[C@]5(C)[C@@H](C6=CC(=O)OC6)CC[C@]5(O)[C@@H]4CC[C@]3(O)C2)[C@H](O)[C@H](O[C@@H]2O[C@H](CO)[C@@H](O)[C@H](O)[C@H]2O)[C@@H]1O [GLUCOSTROPHALLOSIDE] | 0.25 µM | 1 µM | 489% | 350% | 10 | 10 |  | 
21 | C[C@@H]1O[C@@H](O[C@H]2C[C@@H](O)[C@]3(CO)[C@H]4[C@H](O)C[C@]5(C)[C@@H](C6=CC(=O)OC6)CC[C@]5(O)[C@@H]4CC[C@]3(O)C2)[C@H](O)[C@H](O)[C@H]1O [OUABAIN] | 0.05 µM | 0.05 µM | 775% | 249% | 20 | 20 |  | 
22 | C[C@@H]1O[C@H](O[C@H]2CC[C@]3(C)[C@H]4CC[C@]5(C)[C@@H](C6=CC(=O)OC6)CC[C@]5(O)[C@@H]4CC[C@]3(O)C2)[C@H](O)[C@H](O)[C@H]1O [PERIPLORHAMNOSIDE] | 0.05 µM | 0.25 µM | 381% | 355% | 11 | 8.8 |  | 
23 | CO[C@H]1[C@@H](O[C@H]2CC[C@]3(C=O)[C@H]4C[C@@H](O)[C@]5(C)[C@@H](C6=CC(=O)OC6)CC[C@]5(O)[C@@H]4CC[C@]3(O)C2)O[C@H](C)[C@@H](O)[C@@H]1O [TOXICARIOSIDE B] | 0.1 µM |  | 163% |  | 10 |  |  | 
